# Measurements from different studies.
# Lines come from different studies, so protocols differ.
# Target: Aurora kinase B (AURKB, Homo sapiens, UniProt Q96GD4)
Compound,read-out,mode,method,tested at,measurement,value
Cc1ccc(C(=O)NCc2ccsc2)cc1C#Cc1cn(C(C)C)c2ncnc(N)c12,enzyme activity,inhibitor,,1 µM,activity vs control,40%
Cc1c[nH]c2nccc(Oc3c(F)cc(Nc4cc(Cl)nc(N)n4)cc3F)c12,cell-free assay,,competition with immobilised ligand,0.1 µM,remaining binding,82%
CNc1cccc2cc(C(=O)Nc3ccc(C(=O)O)cc3)c(=O)[nH]c12,enzyme activity,inhibitor,,10 µM,inhibition,-8.1%
C#Cc1cccc(Nc2ncnc3cc(OCCOC)c(OCCOC)cc23)c1,enzyme activity,inhibitor,,0.5 µM,activity vs control,74.7%
Cc1cc(NC(=O)c2cccc3cc(-c4cccc5[nH]nc(N)c45)ccc23)ccc1F,enzyme activity,inhibitor,,0.1 µM,activity vs control,12%
COc1cc(/C=C/C(=O)CC(=O)/C=C/c2ccc(O)c(OC)c2)ccc1O,enzyme activity,inhibitor,,1 µM,activity vs control,79%
CCc1ccccc1C(=O)Nc1n[nH]c2c(C)c(F)c(C3C(C#N)=C(C)N(C)C(C)=C3C#N)cc12,cell-free assay,,competition with immobilised ligand,1 µM,remaining binding,88%
N#CCCc1ccc2c(c1)-c1[nH]c3ccc([N+](=O)[O-])cc3c1CC(=O)N2,cell-free assay,,,0.5 µM,remaining signal,80%
CS(=O)(=O)Nc1cccc(-c2csc(NC(=O)CSc3nc4nccnc4c(=O)n3CCc3ccccc3)n2)c1,enzyme activity,inhibitor,,10 µM,inhibition,-11%
Cc1nn(CC(F)(F)F)cc1Nc1ncc(Br)c(NCCc2cnc[nH]2)n1,enzyme activity,inhibitor,radiometric,1 µM,remaining activity,22%
CN(C)S(=O)(=O)c1ccc2c(c1)/C(=C/c1cc3c([nH]1)CCCC3)C(=O)N2,cell-free assay,,,0.5 µM,remaining signal,11%
Cc1ccc(NC(=O)c2ccc(C)c(C(F)(F)F)c2)cc1C#Cc1nn(C2CCC(O)CC2)c2ncnc(N)c12 (centres unmarked),cell-free assay,inhibitor,,10 µM,remaining signal,475%
CN(C(=O)c1ccccc1)c1cc(N(C)c2ccc3c(c2)CCc2ccc(C(=O)NCCN4CCOCC4)cc2C3=O)ccc1F,cell-free assay,,competition with immobilised ligand,1 µM,remaining binding,100%
CN(C)C1CCN(CC#Cc2nn(C3CCCC3)c3nc(NCc4ccccc4)ncc23)C1 (centres unmarked),enzyme activity,inhibitor,FRET,1 µM,inhibition,21%
CO[C@@H](C)c1c(Nc2ccc([C@@H](N(C)C(=O)C3CCS(=O)(=O)CC3)C(F)(F)F)cc2)cnc2cc(Cl)nn12,cell-free assay,,competition with immobilised ligand,1 µM,remaining binding,74%
NS(=O)(=O)c1ccc(CNc2ccnc(Nc3cccc(CN4CCOCC4)c3)n2)cc1,enzyme activity,inhibitor,radiometric,1 µM,remaining activity,48%
COc1cccc(CNC(=O)c2nc3scc(COCc4ccc(C(=O)O)cc4)c3c(=O)[nH]2)c1,cell-free assay,,competition with immobilised ligand,1 µM,remaining binding,71.3%
Cc1nn(CC(F)(F)F)cc1Nc1ncc(C2CC2)c(NCCc2c[nH]cn2)n1,enzyme activity,inhibitor,radiometric,1 µM,remaining activity,82%
C[C@H](c1cccc(C#N)c1)n1cc(Cl)cc(C(N)=O)c1=N,cell-free assay,,competition with immobilised ligand,1 µM,remaining binding,100%
O=C(Nc1cccc(Nc2ncc(Br)c(NCCc3cnc[nH]3)n2)c1)N1CCCC1,enzyme activity,inhibitor,radiometric,1 µM,remaining activity,2%
